Measured values taken from ChEMBL document CHEMBL1154231, “Bioactive Nortriterpenoids from Schisandra grandiflora” (J Nat Prod, 2009).
≈ marks a conversion by molar mass, not a printed value.

What was measured:
[1] = system: Human immunodeficiency virus 1; test: Antiviral activity against HIV1 infected in human C8166 cells assessed as inhibition of virus-induced cytopathic effect; format: functional, organism-based; conditions: Human immunodeficiency virus 1, C8166
Procedure, shortened: (§1)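 HIV-1-induced cytopathic effect inhibition in permanent human T-cell line C8166, giving EC50. Cytotoxicity to uninfected C8166 cells run in parallel by MTT, giving CC50. Selectivity index taken as CC50/EC50. AZT served as positive control.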

[2] = Selectivity index, ratio of CC50 for human C8166 cells to EC50 for HIV1; format: toxicity, cell-based; conditions: read-out: Ratio CC50/EC50; procedure, shortened: as §1
[3] = system: K562; test: Cytotoxicity against human K562 cells after 48 hrs by sulforhodamine B assay; format: functional, cell-based; conditions: K562, 48 h
[4] = system: HepG2; test: Cytotoxicity against human HepG2 cells after 48 hrs by sulforhodamine B assay; format: functional, cell-based; conditions: HepG2, 48 h
[5] = Cytotoxicity against human C8166 cells by MTT assay; format: cell-based; procedure, shortened: as §1

Row | EC50 [1] [µg/mL] | SMILES | selectivity ratio [2] | IC50 [3] [µg/mL] | IC50 [4] [µg/mL] | CC50 [5] [µg/mL]
1 | 5.1 (≈ 9.1 µM) | C[C@@H]1C(=O)[C@@]2(C)CC[C@]34C[C@]56OC(=O)C[C@H]5O[C@@](C)(CO)[C@@H]6[C@@H](O)C[C@H]3C(=O)[C@]3(O4)O[C@@]4(C[C@H](C)C(=O)O4)[C@@H]1[C@H]32 [SCHIGRANDILACTONE C] | 12.7 | – | – | –
2 | 80.2 (≈ 143 µM) | C[C@@H]1C(=O)[C@@]2(C)CC[C@]34C[C@]56OC(=O)C[C@H]5O[C@@](C)(CO)[C@@H]6CC[C@@]3(O)C(=O)[C@@]3(O[C@@]5(C[C@H](C)C(=O)O5)[C@@H]1[C@H]32)O4 [SCHIGRANDILACTONE A] | 1.1 | 0.13 (≈ 0.232 µM) | 0.19 (≈ 0.339 µM) | –
3 | – | Cc1cn([C@H]2C[C@H](N=[N+]=[N-])[C@@H](CO)O2)c(=O)[nH]c1=O [ZIDOVUDINE] | – | – | – | > 200
4 | 20.8 (≈ 37.2 µM) | C[C@@H]1C(=O)[C@@]2(C)CC[C@]34C[C@]56OC(=O)C[C@H]5O[C@@](C)(CO)[C@@H]6C[C@@H]5O[C@@]53C(=O)[C@@]3(O[C@@]5(C[C@H](C)C(=O)O5)[C@@H]1[C@H]32)O4 [SCHIGRANDILACTONE B] | 4 | 3.19 (≈ 5.71 µM) | 0.2 (≈ 0.358 µM) | –
